Experimental findings from ChEMBL document CHEMBL2417357, “Synthesis and antiprotozoal activities of benzyl phenyl ether diamidine derivatives” (Eur J Med Chem, 2013) are described below.

Structures are written as SMILES. Where only a bound is given, the exact number is not on record here.

As usually defined, the IC50 is the concentration that inhibits the measured activity by half. The low end stands for inhibition by little substance, the high end for a need for much substance.

Tested on in the first series: not listed separately
Put plainly: Selectivity index, ratio of IC50 for rat L6 cells to IC50 for Trypanosoma brucei rhodesiense STIB900. As to conditions: read-out: Ratio IC50. It counts as toxicity, cell-based. In outline: (§1)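 SI = IC50 in rat L6 myoblasts / IC50 against the parasite (T. b. rhodesiense STIB900 or P. falciparum K1). Each IC50 is the average of duplicate determinations.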
Regarding `CC(C)NC(=N)c1ccc(COc2ccc(C(=N)NC(C)C)cc2)cc1`, the selectivity ratio is more than 107.
Regarding `N=C(N)c1cccc(COc2ccc(C(=N)N)cc2I)c1`, the selectivity ratio is 1190.
Take `COc1ccc(OCc2ccc(C(=N)N)cc2)cc1`: the selectivity ratio was found to be 36.
Consider `N=C(N)c1ccc(COc2ccc(Cl)cc2)cc1`, for which the selectivity ratio was determined as 8.
With `N=C(N)c1cccc(OCc2cccc([N+](=O)[O-])c2)c1`, the selectivity ratio is 164.
The same measure, in the same setting: then `CC(C)c1ccc(OCc2ccc(C(=N)N)cc2)cc1`, with 4.
For the compound `CO/N=C(\N)c1cccc(COc2c(Br)cc(/C(N)=N/OC)cc2OC)c1.Cl.Cl`, the selectivity ratio was less than 1.
`N=C(N)c1ccc(COc2cccc([N+](=O)[O-])c2)cc1`: the selectivity ratio worked out at 27.
With `CO/N=C(\N)c1cccc(COc2c(I)cc(/C(N)=N/OC)cc2OC)c1.Cl.Cl`, the selectivity ratio was 1.
For the compound `N=C(N)c1ccc(OCc2ccc([N+](=O)[O-])cc2)c(I)c1`, the selectivity ratio was 6.
As to `N=C(N)c1ccc(COc2ccccc2)cc1`, the selectivity ratio is 45.
For the compound `N=C(N)c1ccc(COc2ccc(C(=N)N)cc2I)cc1`, the selectivity ratio came to 312.
For the compound `N=C(N)c1ccc(COc2ccc([N+](=O)[O-])cc2)cc1`, the selectivity ratio turned out to be 18.
In the case of `N=C(N)c1cccc(OCc2ccccc2)c1`, the selectivity ratio is 17.

Tested on in another series: not listed separately
The series can be described thus: Selectivity index, ratio of IC50 for rat L6 cells to IC50 for amastigotes of Leishmania donovani. It counts as toxicity, cell-based. As to conditions: read-out: Ratio IC50. The gist of the method: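 SI = IC50 in rat L6 myoblasts / IC50 against L. donovani MHOM/SD/62/IS-CL2D axenic amastigotes. The amastigote IC50 is the average of at least two determinations; the L6 IC50 is the average of duplicates.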
For the compound `CC(C)NC(=N)c1ccc(COc2ccc(C(=N)NC(C)C)cc2)cc1`, the selectivity ratio is more than 5.
Same read-out and setting: then `N=C(N)c1cccc(COc2ccc(C(=N)N)cc2I)c1`, with 5.
`CC(C)c1ccc(OCc2ccc(C(=N)N)cc2)cc1`: the selectivity ratio is less than 1.
`CO/N=C(\N)c1cccc(COc2c(Br)cc(/C(N)=N/OC)cc2OC)c1.Cl.Cl`: the selectivity ratio was less than 1.
The same measure, in the same setting: to `CO/N=C(\N)c1cccc(COc2c(I)cc(/C(N)=N/OC)cc2OC)c1.Cl.Cl` belongs less than 1.
Still for that read-out and setting: to `N=C(N)c1ccc(OCc2ccc([N+](=O)[O-])cc2)c(I)c1` belongs less than 1; to `N=C(N)c1ccc(COc2ccc(C(=N)N)cc2I)cc1`, 3.

The next series deals with Leishmania donovani. The series can be described thus: Antileishmanial activity against amastigotes of Leishmania donovani MHOM/SD/62/IS-CL2D. It is filed as functional, organism-based.
Conditions: not given
The gist of the method: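 Axenic amastigotes of L. donovani MHOM/SD/62/IS-CL2D; IC50 taken as the average of at least two determinations.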
`CC(C)NC(=N)c1ccc(COc2ccc(C(=N)NC(C)C)cc2)cc1` came in with an IC50 of 26.6 µM.
Turning to `N=C(N)c1cccc(COc2ccc(C(=N)N)cc2I)c1`, the IC50 was found to be 1.27 µM.
For `CC(C)c1ccc(OCc2ccc(C(=N)N)cc2)cc1`, half-maximal inhibition (IC50) was put at 49.5 µM.
The compound `CO/N=C(\N)c1cccc(COc2c(Br)cc(/C(N)=N/OC)cc2OC)c1.Cl.Cl` displayed an IC50 of more than 100 µM.
`CO/N=C(\N)c1cccc(COc2c(I)cc(/C(N)=N/OC)cc2OC)c1.Cl.Cl` displayed an IC50 of more than 100 µM.
On to `N=C(N)c1ccc(OCc2ccc([N+](=O)[O-])cc2)c(I)c1`, for which the IC50 was more than 50 µM.
`N=C(N)c1ccc(COc2ccc(C(=N)N)cc2I)cc1` registered an IC50 of 1.94 µM.

A further series has as its system Trypanosoma brucei rhodesiense. Put plainly: Antitrypanosomal activity against Trypanosoma brucei rhodesiense STIB900 after 72 hrs by Alamar blue assay. It is filed as functional, organism-based. As to conditions: STIB900, 72 h. (Alamar Blue is a resazurin reagent that responds to reducing activity.)
For the compound `CC(C)NC(=N)c1ccc(COc2ccc(C(=N)NC(C)C)cc2)cc1`, the IC50 was determined as 1.35 µM.
With `N=C(N)c1cccc(COc2ccc(C(=N)N)cc2I)c1`, the IC50 was 0.005 µM.
`COc1ccc(OCc2ccc(C(=N)N)cc2)cc1` had an IC50 of 3.95 µM.
In turn, `N=C(N)c1ccc(COc2ccc(Cl)cc2)cc1` returned an IC50 of 2.71 µM.
`N=C(N)c1cccc(OCc2cccc([N+](=O)[O-])c2)c1`: the IC50 amounted to 0.481 µM.
The compound `CC(C)c1ccc(OCc2ccc(C(=N)N)cc2)cc1` displayed an IC50 of 1.29 µM.
Compound `CO/N=C(\N)c1cccc(COc2c(Br)cc(/C(N)=N/OC)cc2OC)c1.Cl.Cl` returned an IC50 of 81.5 µM.
For the compound `N=C(N)c1ccc(COc2cccc([N+](=O)[O-])c2)cc1`, half-maximal inhibition (IC50) was put at 2.12 µM.
Take `CO/N=C(\N)c1cccc(COc2c(I)cc(/C(N)=N/OC)cc2OC)c1.Cl.Cl`: the IC50 is 75.1 µM.
The same measure, in the same setting: to `N=C(N)c1ccc(OCc2ccc([N+](=O)[O-])cc2)c(I)c1` belongs 1.9 µM; to `N=C(N)c1ccc(COc2ccccc2)cc1`, 3.71 µM.
Take `N=C(N)c1ccc(COc2ccc(C(=N)N)cc2I)cc1`: half-maximal inhibition (IC50) was put at 0.017 µM.
`N=C(N)c1ccc(COc2ccc([N+](=O)[O-])cc2)cc1` displayed an IC50 of 4.41 µM.
`N=C(N)c1cccc(OCc2ccccc2)c1` had an IC50 of 9.32 µM.

Another series has as its system Plasmodium falciparum. The series can be described thus: Antiplasmodial activity against chloroquine-resistant Plasmodium falciparum K1. It counts as functional, organism-based.
Conditions: not given
In outline:
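Chloroquine-resistant K1 strain tested in vitro. IC50 is the average of duplicate determinations.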
As for `CC(C)NC(=N)c1ccc(COc2ccc(C(=N)NC(C)C)cc2)cc1`, the IC50 was found to be 0.02 µM.
With `N=C(N)c1cccc(COc2ccc(C(=N)N)cc2I)c1`, the midpoint of inhibition, the IC50, lay at 0.013 µM.
Take `COc1ccc(OCc2ccc(C(=N)N)cc2)cc1`: the IC50 was more than 3.42 µM.
On to `N=C(N)c1ccc(COc2ccc(Cl)cc2)cc1`, for which the IC50 is more than 3.36 µM.
Consider `N=C(N)c1cccc(OCc2cccc([N+](=O)[O-])c2)c1`, for which the IC50 was more than 3.16 µM.
For `CC(C)c1ccc(OCc2ccc(C(=N)N)cc2)cc1`, the IC50 was 2.37 µM. This lies in the single-digit micromolar range.
Still for that read-out and setting: to `CO/N=C(\N)c1cccc(COc2c(Br)cc(/C(N)=N/OC)cc2OC)c1.Cl.Cl` belongs 3.35 µM; to `N=C(N)c1ccc(COc2cccc([N+](=O)[O-])c2)cc1`, more than 3.25 µM.
`CO/N=C(\N)c1cccc(COc2c(I)cc(/C(N)=N/OC)cc2OC)c1.Cl.Cl`: the midpoint of inhibition, the IC50, lay at 1.12 µM. This lies in the single-digit micromolar range.
`N=C(N)c1ccc(OCc2ccc([N+](=O)[O-])cc2)c(I)c1` gave an IC50 of 0.951 µM. This IC50 and that of the compound before are within 1.5-fold of each other.
`N=C(N)c1ccc(COc2ccccc2)cc1` registered an IC50 of more than 3.56 µM.
In turn, `N=C(N)c1ccc(COc2ccc(C(=N)N)cc2I)cc1` displayed an IC50 of 0.006 µM.
`N=C(N)c1ccc(COc2ccc([N+](=O)[O-])cc2)cc1` showed an IC50 of more than 3.07 µM.
Consider `N=C(N)c1cccc(OCc2ccccc2)c1`, for which the IC50 was more than 3.81 µM.

The next series concerns L6. The series can be described thus: Cytotoxicity against rat L6 cells after 72 hrs by Alamar blue assay. It is filed as cell-based. As to conditions: L6, 72 h. In outline:
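Rat L6 myoblast cells; cytotoxic IC50 taken as the average of duplicate determinations.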
As to `CC(C)NC(=N)c1ccc(COc2ccc(C(=N)NC(C)C)cc2)cc1`, the IC50 was more than 144 µM.
In turn, `N=C(N)c1cccc(COc2ccc(C(=N)N)cc2I)c1` registered an IC50 of 6.06 µM.
On to `COc1ccc(OCc2ccc(C(=N)N)cc2)cc1`, for which the IC50 is 143 µM.
For the compound `N=C(N)c1ccc(COc2ccc(Cl)cc2)cc1`, the IC50 was determined as 20.7 µM.
Same read-out and setting: to `N=C(N)c1cccc(OCc2cccc([N+](=O)[O-])c2)c1` belongs 78.9 µM; to `CC(C)c1ccc(OCc2ccc(C(=N)N)cc2)cc1`, 5.36 µM.
Same read-out and setting: then `CO/N=C(\N)c1cccc(COc2c(Br)cc(/C(N)=N/OC)cc2OC)c1.Cl.Cl`, with 70.5 µM.
As to `N=C(N)c1ccc(COc2cccc([N+](=O)[O-])c2)cc1`, half-maximal inhibition (IC50) required 57.8 µM. This IC50 and that of the compound before are within 1.5-fold of each other.
For `CO/N=C(\N)c1cccc(COc2c(I)cc(/C(N)=N/OC)cc2OC)c1.Cl.Cl`, the IC50 was 81.4 µM.
With `N=C(N)c1ccc(OCc2ccc([N+](=O)[O-])cc2)c(I)c1`, the IC50 amounted to 10.7 µM.
For `N=C(N)c1ccc(COc2ccccc2)cc1`, 167 µM corresponded to half-maximal inhibition (IC50).
Consider `N=C(N)c1ccc(COc2ccc(C(=N)N)cc2I)cc1`, for which half-maximal inhibition (IC50) was put at 5.3 µM. This IC50 is about 32-fold lower than that of the compound before.
For `N=C(N)c1ccc(COc2ccc([N+](=O)[O-])cc2)cc1`, half-maximal inhibition (IC50) was put at 79.2 µM. Compared with the last compound, the IC50 is about 15-fold higher.
`N=C(N)c1cccc(OCc2ccccc2)c1` came in with an IC50 of 156 µM.

A further series relates to Trypanosoma brucei rhodesiense. The series can be described thus: Antitrypanosomal activity against Trypanosoma brucei rhodesiense STIB900 infected in NMRI mouse assessed as mean survival days at 25 mg/kg, po administered for 4 days. It is filed as functional.
Conditions: not given
The gist of the method: (§2)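 Female NMRI mice, acute infection model with T. b. rhodesiense STIB900. Compound given as a single daily dose for four days, intraperitoneally or orally. Cure means survival to 60 days post-infection without parasitaemia relapse. Mean survival recorded in days.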
For the compound `CO/N=C(\N)c1cccc(COc2c(Br)cc(/C(N)=N/OC)cc2OC)c1.Cl.Cl`, the MSD was more than 52.25 days.
With `CO/N=C(\N)c1cccc(COc2c(I)cc(/C(N)=N/OC)cc2OC)c1.Cl.Cl`, the MSD was 40.25 days.

In the next series the test system is Trypanosoma brucei rhodesiense. Put plainly: Antitrypanosomal activity against Trypanosoma brucei rhodesiense STIB900 infected in NMRI mouse assessed as mean survival days at 5 mg/kg, ip administered for 4 days. It is filed as functional. As to conditions: route intraperitoneal. The gist of the method:
as §2
Regarding `N=C(N)c1cccc(COc2ccc(C(=N)N)cc2I)c1`, the MSD was more than 31.25 days.
Turning to `N=C(N)c1ccc(COc2ccc(C(=N)N)cc2I)cc1`, the MSD is more than 41.5 days.

Tested on in the next series: not listed separately
Put plainly: Selectivity index, ratio of IC50 for rat L6 cells to IC50 for chloroquine-resistant Plasmodium falciparum K1. It is filed as toxicity, cell-based. As to conditions: read-out: Ratio IC50. The gist of the method: as §1
Turning to `CC(C)NC(=N)c1ccc(COc2ccc(C(=N)NC(C)C)cc2)cc1`, the selectivity ratio is more than 7370.
The same measure, in the same setting: then `N=C(N)c1cccc(COc2ccc(C(=N)N)cc2I)c1`, with 477; and `COc1ccc(OCc2ccc(C(=N)N)cc2)cc1`, with less than 42.
Regarding `N=C(N)c1ccc(COc2ccc(Cl)cc2)cc1`, the selectivity ratio is less than 6.
Regarding `N=C(N)c1cccc(OCc2cccc([N+](=O)[O-])c2)c1`, the selectivity ratio was less than 25.
Consider `CC(C)c1ccc(OCc2ccc(C(=N)N)cc2)cc1`, for which the selectivity ratio turned out to be 3.
As for `CO/N=C(\N)c1cccc(COc2c(Br)cc(/C(N)=N/OC)cc2OC)c1.Cl.Cl`, the selectivity ratio was determined as 21.
As to `N=C(N)c1ccc(COc2cccc([N+](=O)[O-])c2)cc1`, the selectivity ratio was less than 18.
Still for that read-out and setting: to `CO/N=C(\N)c1cccc(COc2c(I)cc(/C(N)=N/OC)cc2OC)c1.Cl.Cl` belongs 73.
As to `N=C(N)c1ccc(OCc2ccc([N+](=O)[O-])cc2)c(I)c1`, the selectivity ratio amounted to 11.
For `N=C(N)c1ccc(COc2ccccc2)cc1`, the selectivity ratio was less than 47.
Take `N=C(N)c1ccc(COc2ccc(C(=N)N)cc2I)cc1`: the selectivity ratio turned out to be 898.
Regarding `N=C(N)c1ccc(COc2ccc([N+](=O)[O-])cc2)cc1`, the selectivity ratio was less than 26.
Turning to `N=C(N)c1cccc(OCc2ccccc2)c1`, the selectivity ratio is less than 41.
